In ChEMBL document CHEMBL1121917, “Structure--activity relationships in a broad-spectrum anthelmintic series. Acid chloride phenylhydrazones. 1. Aryl substitutions and chloride variations” (1981) one finds Reduction and Parasite_Clearance data, which are given here for one compound.

SMILES strings stand for the structures.

The species entered for assay [1] is Canis familiaris. In words: Percent reduction in Uncinaria eggs per gram, after oral treatment of 10 mg/dog dose of compound in a double treatment. It counts as functional, Canis lupus familiaris, Egg.
The species named for assay [2] is Canis familiaris. Nature of the assay: Percent reduction in Uncinaria eggs per gram, after oral treatment of 20 mg/dog dose of compound in a triple treatment. The format is functional, Canis lupus familiaris, Egg.
The species named for assay [3] is Canis familiaris. Nature of the assay: Percent reduction in Uncinaria eggs per gram, after oral treatment of 25 mg/dog dose of compound in a single treatment. The format is functional, Canis lupus familiaris, Egg.
The species entered for assay [4] is Canis familiaris. In words: Percent reduction in Ancylostoma eggs per gram, after oral treatment of 20 mg/dog dose of compound in a single treatment. The format is functional, Canis lupus familiaris, Egg. The gist of the method:
(§1)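 Dogs naturally infected with Toxascaris leonina were experimentally infected with mixed Ancylostoma caninum and Uncinaria stenocephala larvae. Finely ground compound was given orally in gelatin capsules. Fecal egg counts were taken three times before and three times after treatment, and activity was taken as the fall in egg counts.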

The species entered for assay [5] is Canis familiaris. Nature of the assay: Percent reduction in Ancylostoma eggs per gram, after oral treatment of 20 mg/dog dose of compound in a triple treatment. The format is functional, Canis lupus familiaris, Egg. The gist of the method: as §1
The species named for assay [6] is Canis familiaris. In words: Percent reduction in Ancylostoma eggs per gram, after oral treatment of 25 mg/dog dose of compound in a single treatment. It counts as functional, Canis lupus familiaris, Egg. The gist of the method: as §1
The species named for assay [7] is Canis familiaris. Nature of the assay: Percent reduction in Ancylostoma eggs per gram, after oral treatment of 10 mg/dog dose of compound in a double treatment. The format is functional, Canis lupus familiaris, Egg. The gist of the method: as §1
Assay [8] is filed under the species Mus musculus. Nature of the assay: Percent clearance of Hymenolepis nana from mouse after oral treatment of 1.5 mg/mouse/day. It counts as functional. The gist of the method:
(§2)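 Mice naturally carrying Syphacia obvelata were experimentally infected with Nematospiroides dubius and Hymenolepis nana, then grouped after a 2-week prepatency. Finely ground compound was suspended in aqueous 0.10% carboxymethylcellulose, 0.04% polysorbate 80 and 0.0042% polyparaben, and 0.1 mL was given orally by cannula once daily for 4 days to five mice. Necropsy followed 2 days later, scoring presence or absence of each parasite. Control clearance was subtracted from the treated clearance.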

Assay [9] relates to Ovis aries. In words: Percent reduction in Trichuris eggs per gram, after treatment with 100 mg/kg dose of compound perorally in sheep. It counts as functional, Egg. The settings on record: route oral. The gist of the method:
(§3)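 Naturally parasitized lambs, dosed orally either with a suspension by stomach tube or with finely ground compound in gelatin capsules by balling gun. Activity was scored by the clinical test method, meaning a significant fall in helminth egg counts after treatment.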

Assay [10] relates to Ovis aries. In words: Percent reduction in Haemonchus eggs per gram, after treatment with 100 mg/kg dose of compound perorally in sheep. The settings on record: route oral. It counts as functional, Egg. The method in brief: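 Naturally parasitized lambs received compound orally, either as the aqueous suspension by stomach tube or as finely ground powder in gelatin capsules by balling gun. Activity was judged by the clinical test method, as a significant decrease in posttreatment helminth egg counts.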

In assay [11] the test system is Ovis aries. In words: Percent reduction in Haemonchus eggs per gram, after treatment with 200 mg/kg dose of compound perorally in sheep. The format is functional, Egg. The settings on record: dose 200 mg/kg; route oral. The gist of the method:
(§4)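 Naturally parasitized lambs were dosed orally at the stated mg/kg. Dosing was either as a suspension of finely ground compound by stomach tube, or as ground compound weighed into gelatin capsules and given by balling gun. Activity was scored by the clinical test method: the decrease in posttreatment helminth eggs per gram.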

Assay [12] has as its system Ovis aries. Nature of the assay: Percent reduction in Oesophagostomum eggs per gram, after treatment with 100 mg/kg dose of compound perorally in sheep. It counts as functional, Egg. Conditions: route oral. The method in brief:
as §4

Assay [13] relates to Ovis aries. Nature of the assay: Percent reduction in Oesophagostomum eggs per gram, after treatment with 200 mg/kg dose of compound perorally in sheep. It counts as functional, Egg. Conditions: dose 200 mg/kg; route oral. The gist of the method:
as §4

For assay [14], the system named is Ovis aries. In words: Percent reduction in Trichostrongylus eggs per gram, after treatment with 100 mg/kg dose of compound perorally in sheep. It counts as functional, Egg. Conditions: route oral. The gist of the method: as §3
The test system of assay [15] is Ovis aries. Nature of the assay: Percent reduction in Ostertagia eggs per gram, after treatment with 100 mg/kg dose of compound perorally in sheep. It counts as functional, Egg. Conditions: route oral. The method in brief: as §4
Assay [16] concerns Ovis aries. Nature of the assay: Percent reduction in Ostertagia eggs per gram, after treatment with 200 mg/kg dose of compound perorally in sheep. The settings on record: route oral. It counts as functional, Egg. The gist of the method: as §3
The test system of assay [17] is Ovis aries. In words: Percent reduction in Trichostrongylus eggs per gram, after treatment with 200 mg/kg dose of compound perorally in sheep. The format is functional, Egg. The settings on record: route oral. The gist of the method: as §3
The subject of assay [18] is Ovis aries. In words: Percent reduction in Strongyloides eggs per gram, after treatment with 100 mg/kg dose of compound perorally in sheep. It counts as functional, Egg. The settings on record: route oral. The method in brief:
as §3

The species entered for assay [19] is Mus musculus. In words: Percent clearance of Syphacaia obvelata from mouse after oral treatment of 1.5 mg/mouse/day. It counts as functional. The gist of the method:
as §2

Assay [20] is filed under the species Canis familiaris. Nature of the assay: Percent reduction in Uncinaria eggs per gram, after oral treatment of 20 mg/dog dose of compound in a single treatment. The format is functional, Canis lupus familiaris, Egg.
In assay [21] the test system is Ovis aries. In words: Percent reduction in Strongyloides eggs per gram, after treatment with 200 mg/kg dose of compound perorally.
In assay [22] the test system is Ovis aries. Nature of the assay: Percent reduction in Trichostrongylus eggs per gram, after treatment with 150 mg/kg dose of compound intraperitoneally in sheep. The settings on record: route intraperitoneal.

As for `CCCCOc1ccc(/C(Cl)=N/Nc2ccccc2)cc1`, the Reduction in the assay filed under Canis familiaris [1] was determined as 75%; in the assay filed under Canis familiaris [2], 100%; in the assay filed under Canis familiaris [3], 67%; in the assay filed under Canis familiaris [4], 86%; in the assay filed under Canis familiaris [5], 0%; in the assay filed under Canis familiaris [6] it was 100%. In addition, the Reduction in the assay listed under Canis familiaris [7] is 92%; in the assay with Ovis aries [9] it was 100%; in the assay on Ovis aries [10] it was 100%; in the assay with Ovis aries [11] it was 100%; in the assay on Ovis aries [12] it was 100%; in the assay with Ovis aries [13], 100%. Besides, the Reduction was found to be 100% in the assay on Ovis aries [14]; 100% with Ovis aries [15]; 100% in the assay on Ovis aries [16]; 100% with Ovis aries [17]; 32% in the assay with Ovis aries [18]; 86% in the assay filed under Canis familiaris [20]. Also, the Reduction is reported as 100% with Ovis aries [21] and 0% with Ovis aries [22]. Also, the Parasite_Clearance in the assay filed under Mus musculus [8] and in the assay listed under Mus musculus [19] was 100% each time.
